Reference: article PMC3954597 (Biochemistry, 2014)
Residue numbers refer to the chain shown, from its start.

Assays:
Type in all cases: biochemical
R24M PTP1B = molecular target: T1, R24M PTP1B (Homo sapiens, UniProt P18031, R24M); test: PTP assay, R24M PTP1B
T1 sequence (P18031 1-321 R24M): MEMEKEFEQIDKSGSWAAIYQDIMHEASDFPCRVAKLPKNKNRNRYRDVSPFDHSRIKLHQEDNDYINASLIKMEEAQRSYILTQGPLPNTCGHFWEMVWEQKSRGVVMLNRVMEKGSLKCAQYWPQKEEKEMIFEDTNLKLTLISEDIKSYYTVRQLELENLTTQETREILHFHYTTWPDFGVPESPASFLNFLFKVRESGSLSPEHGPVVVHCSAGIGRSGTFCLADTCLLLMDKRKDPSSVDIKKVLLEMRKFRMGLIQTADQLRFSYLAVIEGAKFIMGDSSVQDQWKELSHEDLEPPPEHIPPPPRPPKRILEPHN
Summary of the method: (§1)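 E. coli-expressed catalytic domains were used: wild-type, R24M or R47E PTP1B (aa 1–321), and SHP-1 (aa 205–595). Reactions started with PTP (0.5–20000 nM final) and dephosphorylation was monitored continuously at 282 nm. kcat, KM and kcat/KM came from initial-rate fits (Michaelis–Menten, or V = kcat[E][S]/KM when KM >> [S]) or from fits of progress curves.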

R47E PTP1B = molecular target: T2, R47E PTP1B (Homo sapiens, UniProt P18031, R47E); test: PTP assay, R47E PTP1B
T2 sequence (P18031 1-321 R47E): T1 sequence (P18031 1-321 R24M) with M24R, R47E
Summary of the method: as §1

PTPD1 = molecular target: T3, PTPD1 (Homo sapiens, UniProt Q16825); test: Pre-steady-state; details: 25 °C; initial phase not resolved, too fast for the instrument
T3 sequence (Q16825 875-1174): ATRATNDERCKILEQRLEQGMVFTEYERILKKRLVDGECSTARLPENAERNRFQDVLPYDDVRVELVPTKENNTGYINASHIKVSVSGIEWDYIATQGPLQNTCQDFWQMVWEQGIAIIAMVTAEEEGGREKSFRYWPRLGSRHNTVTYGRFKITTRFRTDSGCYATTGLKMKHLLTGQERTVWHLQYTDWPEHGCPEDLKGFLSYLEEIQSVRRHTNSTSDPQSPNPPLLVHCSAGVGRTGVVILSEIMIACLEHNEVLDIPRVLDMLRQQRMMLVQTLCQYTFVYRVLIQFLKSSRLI

PTP1B = molecular target: T4, PTP1B (Homo sapiens, UniProt P18031); test: PTP assay, wild-type PTP1B; details: WT PTP1B aa 1–321; pH 7.4
T4 sequence (P18031 1-321): T1 sequence (P18031 1-321 R24M) with M24R
Summary of the method: as §1

Km (R24M PTP1B; R24M PTP1B aa 1–321, pH 7.4): 3 ± 0.1 µM
kcat (R24M PTP1B; R24M PTP1B aa 1–321, pH 7.4): 17 ± 1 s⁻¹
kcat/KM x 10^7 (R24M PTP1B; R24M PTP1B aa 1–321, pH 7.4): 0.00057 x 10^7 M^−1 s^−1
WT/R24M (R24M PTP1B; ratio of kcat/KM, WT over R24M PTP1B (fold reduction by the mutation)): 1.2
Km (R47E PTP1B; R47E PTP1B aa 1–321, pH 7.4): 2800 ± 300 µM
kcat (R47E PTP1B; R47E PTP1B aa 1–321, pH 7.4): 16 ± 1 s⁻¹
kcat/KM x 10^7 (R47E PTP1B; R47E PTP1B aa 1–321, pH 7.4): 0.00057 x 10^7 M^−1 s^−1
WT/R47E (R47E PTP1B; ratio of kcat/KM, WT over R47E PTP1B (fold decrease by the mutation)): 1.2
k of initial phase (PTPD1): > 100 s⁻¹
kcat/KM x 10^7 (PTP1B): 0.00069 x 10^7 M^−1 s^−1
Compound: O=[N+]([O-])c1ccc(OP(=O)(O)O)cc1 [pNPP, p-nitrophenyl phosphate, reference compound]
